In ChEMBL document CHEMBL4270578, “Synthesis and cytotoxic studies of novel 5-phenylisatin derivatives and their anti-migration and anti-angiogenic evaluation” (Eur J Med Chem, 2018):

Assays:
K562 = assay: Antiproliferative activity against human K562 cells after 48 hrs by MTT assay; type: functional, cell-based; details: K562, 48 h
Method in brief: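 MTT assay on K562 cells (RPMI-1640, 10% FBS) plated at 5 × 10^4 cells/ml for 2 h, then exposed to 10–100,000 nM compound for 48 h. MTT (5 mg/mL stock) added for 4 h before absorbance read. Viability normalized to DMSO controls (100%); IC50 from nonlinear regression, three independent assays.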

HepG2 = assay: Antiproliferative activity against human HepG2 cells after 48 hrs by MTT assay; type: functional, cell-based; details: HepG2, 48 h

IC50 (K562) [nM] | IC50 (HepG2) [nM] | SMILES
270 | 380 | COc1ccc(-c2ccc3c(c2)C(=O)C(=O)N3Cc2ccc(C(F)(F)F)cc2)cc1
 | 380 | COc1ccc(-c2ccc3c(c2)C(=O)C(=O)N3Cc2ccc3ccccc3c2)cc1
> 10000 | > 10000 | COc1ccc(CN2C(=O)C(F)(F)c3cc(-c4ccc(OC)cc4)ccc32)cc1
340 | > 10000 | COc1ccc(CN2C(=O)C(=O)c3cc(-c4ccc5ccccc5c4)ccc32)cc1
> 10000 | > 10000 | COc1ccc(CN2C(=O)C(=O)c3c(-c4ccc(OC)cc4)cccc32)cc1
310 | > 10000 | COc1ccc(CN2C(=O)C(=O)c3cc(-c4ccc(OC(C)C)cc4)ccc32)cc1
> 10000 | 5430 | O=C1Nc2ccc(-c3ccc(C(F)(F)F)cc3)cc2C1=O
350 | 250 | COc1ccc(-c2ccc3c(c2)C(=O)C(=O)N3Cc2ccc(Cl)cc2)cc1
380 | > 10000 | COc1ccc(CN2C(=O)C(=O)c3cc(-c4ccc(F)c(Cl)c4)ccc32)cc1
100 | 1890 | COc1ccc(CN2C(=O)C(=O)c3cc(-c4cccc(OC)c4)ccc32)cc1
240 | 3150 | COc1ccc(CN2C(=O)C(=O)c3cc(-c4ccc(F)cc4)ccc32)cc1
> 10000 | > 10000 | COc1ccc2c(c1)C(=O)C(=O)N2 [5-METHOXYISATIN]
> 10000 | > 10000 | COc1ccc(CN2C(=O)/C(=C\c3ccccc3)c3cc(-c4ccc(OC)cc4)ccc32)cc1
> 10000 | > 10000 | COc1ccc(CN2C(=O)/C(=C\c3ccc(C(C)C)cc3)c3cc(-c4ccc(OC)cc4)ccc32)cc1
 | 700 | COc1ccc(-c2ccc3c(c2)C(=O)C(=O)N3Cc2cccc(OC)c2)cc1
1900 | 4730 | COC(=O)/C=C1\C(=O)N(Cc2ccc(OC)cc2)c2ccc(-c3ccc(OC)cc3)cc21
> 10000 | > 10000 | COc1ccc(CN2C(=O)C3(OCCO3)c3cc(-c4ccc(OC)cc4)ccc32)cc1
100 | 700 | COc1ccc(-c2ccc3c(c2)C(=O)C(=O)N3Cc2ccc(Br)cc2)cc1
> 10000 | > 10000 | O=C1Nc2ccc(Br)cc2C1=O
> 10000 | > 10000 | O=C1Nc2ccccc2C1=O [ISATIN]
260 | 890 | COc1ccc(CN2C(=O)C(=O)c3cc(-c4ccc(C#N)cc4)ccc32)cc1
> 10000 | > 10000 | COc1ccc(CN2C(=O)/C(=N\O)c3cc(-c4ccc(OC)cc4)ccc32)cc1

IC50 (K562) [nM] | IC50 (HepG2) [nM] | SMILES
140 | 700 | COc1ccc(CN2C(=O)C(O)c3cc(-c4ccc(OC)cc4)ccc32)cc1 (stereo not drawn)
570 | 1360 | COc1ccc(-c2ccc3c(c2)C(=O)C(=O)N3Cc2ccccc2)cc1
60 | 410 | COc1ccc(CN2C(=O)C(=O)c3cc(-c4ccc(OC(F)(F)F)cc4)ccc32)cc1
510 | 1200 | COc1ccc(CN2C(=O)C(=O)c3cc(-c4cc(OC)cc(OC)c4)ccc32)cc1
380 | 1000 | COc1ccc(-c2ccc3c(c2)C(=O)C(=O)N3Cc2ccc(C#N)cc2)cc1
400 | 700 | COc1ccc(-c2ccc3c(c2)C(=O)C(=O)N3CCOc2ccccc2)cc1
430 | 990 | COc1ccc(-c2ccc3c(c2)C(=O)C(=O)N3Cc2ccc(Cl)c(Cl)c2)cc1
> 10000 | > 10000 | Cc1ccc2c(c1)C(=O)C(=O)N2
560 | 1120 | COc1ccc(-c2ccc3c(c2)C(=O)C(=O)N3Cc2ccc(F)cc2)cc1
4430 | 8560 | COc1ccc(CN2C(=O)C(=O)c3cccc(-c4ccc(OC)cc4)c32)cc1
230 | 380 | COc1ccc(CN2C(=O)C(=O)c3cc(-c4ccc(Cl)cc4)ccc32)cc1
350 | 820 | COc1ccc(CN2C(=O)C(=O)c3cc(-c4ccc(C(F)(F)F)cc4)ccc32)cc1
40 | 130 | COc1ccc(-c2ccc3c(c2)C(=O)C(=O)N3Cc2ccccc2OC)cc1
1900 | > 10000 | COc1ccc(CN2C(=O)/C(=C\c3ccc(C(F)(F)F)cc3)c3cc(-c4ccc(OC)cc4)ccc32)cc1
380 | 600 | COc1ccc(-c2ccc3c(c2)C(=O)C(=O)N3Cc2ccccc2Cl)cc1
2250 | 4580 | COc1ccc(CN2C(=O)C(=O)c3cc(-c4ccc(C(C)(C)C)cc4)ccc32)cc1
390 | 7090 | C=CCN1C(=O)C(=O)c2cc(-c3ccc(OC)cc3)ccc21
260 | > 10000 | COc1ccc(CN2C(=O)C(=O)c3cc(-c4ccc(OC)c(OC)c4)ccc32)cc1
140 | 410 | COc1ccc(-c2ccc3c(c2)C(=O)C(=O)N3Cc2cc(C)cc(C)c2)cc1
> 10000 | 5330 | O=C1Nc2ccc(-c3ccccc3)cc2C1=O
> 10000 | > 10000 | O=C1Nc2ccc(F)cc2C1=O [5-FLUOROISATIN]
400 | > 10000 | COc1ccc(CN2C(=O)C(=O)c3cc(-c4ccc(C)cc4)ccc32)cc1

IC50 (K562) [nM] | IC50 (HepG2) [nM] | SMILES
40 | > 10000 | COc1ccc(CN2C(=O)C(=O)c3cc(-c4ccncc4)ccc32)cc1
150 | 1080 | COc1ccc(CN2C(=O)C(=O)c3cc(-c4ccccc4)ccc32)cc1
80 | 3670 | COc1ccc(CN2C(=O)C(=O)c3cc(-c4ccsc4)ccc32)cc1
60 | 1350 | COc1ccc(-c2ccc3c(c2)C(=O)C(=O)N3Cc2ccc(OC)c(OC)c2)cc1
7460 | > 10000 | COc1ccc(CN2C(=O)C(=O)c3ccc(-c4ccc(OC)cc4)cc32)cc1
30 | 440 | COc1ccc(-c2ccc3c(c2)C(=O)C(=O)N3Cc2ccc3c(c2)OCO3)cc1
> 10000 | 6000 | Cc1ccc(-c2ccc3c(c2)C(=O)C(=O)N3)cc1
6920 | 960 | COc1ccc(-c2ccc3c(c2)C(=O)C(=O)N3)cc1
60 | > 10000 | COc1ccc(CN2C(=O)C(=O)c3cc(-c4ccc(O)cc4)ccc32)cc1
> 10000 | > 10000 | O=C1Nc2ccc(Cl)cc2C1=O
2200 | 4470 | CCN1C(=O)C(=O)c2cc(-c3ccc(OC)cc3)ccc21
1240 | 3390 | CCOC(=O)/C=C1\C(=O)N(Cc2ccc(OC)cc2)c2ccc(-c3ccc(OC)cc3)cc21
> 10000 | > 10000 | CCCCc1ccc2c(c1)C(=O)C(=O)N2
270 | 330 | COc1ccc(-c2ccc3c(c2)C(=O)C(=O)N3Cc2ccc(C)cc2)cc1
> 10000 | > 10000 | COc1ccc(CN2C(=O)C(C)(O)c3cc(-c4ccc(OC)cc4)ccc32)cc1 (stereo not drawn)
> 10000 | > 10000 | COc1ccc(CN2C(=O)Cc3cc(-c4ccc(OC)cc4)ccc32)cc1
4980 | 6670 | COc1ccc(-c2ccc3c(c2)C(=O)C(=O)N3C)cc1
> 10000 | > 10000 | COc1ccc(-c2ccc3c(c2)C(=O)C(=O)N3c2ccc(OC)cc2)cc1
200 | 320 | COc1ccc(-c2ccc3c(c2)C(=O)C(=O)N3Cc2cccc(Cl)c2)cc1
370 | > 10000 | COc1ccc(CN2C(=O)C(=O)c3cc(-c4ccccc4OC)ccc32)cc1

SMILES | IC50 (K562) [nM] | IC50 (HepG2) [nM]
CC[C@@]1(O)C(=O)OCc2c1cc1n(c2=O)Cc2cc3ccccc3nc2-1 [CAMPTOTHECIN] | 70 | 370
